Activity calls are given as the source filed them. No cut-off for these calls is given here. Bridge positions count the residues as written; N and C are the ends. Peptide text beside a SMILES is read from it.
Tests used:
[1] = target: Alpha-synuclein (Homo sapiens) (UniProt P37840); assay: Inhibition of alpha-synuclein-mediated toxicity in yeast transfected with human alpha-synuclein by spotting assay
Method in brief: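 Haploid W303 IntTox strain carrying integrated GAL1-driven human α-syn-YFP, transformed with CP plasmids by lithium acetate heat shock. At least three independent transformants tested. Cells serially diluted and plated on galactose medium to induce α-syn, then growth scored.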

[2] = target: Huntingtin (Homo sapiens) (UniProt P42858); assay: Inhibition of huntingtin-mediated toxicity in yeast transfected with human huntingtin by spotting assay
[3] = target: Alpha-synuclein (Homo sapiens) (UniProt P37840); assay: Inhibition of human alpha-synuclein-mediated accumulation of stalled vesicle pools in yeast transfected with human alpha-synuclein after 8 to 12 hrs by electron microscopy
[4] = target: Alpha-synuclein (Homo sapiens) (UniProt P37840); assay: Inhibition of alpha-synuclein-mediated dopaminergic neurodegeneration in Caenorhabditis elegans transfected with human alpha-synuclein
Method in brief: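 Age-synchronized transgenic worms expressing α-syn and GFP from the Pdat-1 promoter in DA neurons, with extrachromosomal mCP arrays; three independent lines per strain. Six anterior DA neurons (4 CEP, 2 ADE) scored at day 7 on 2% agarose pads with 2 mM levamisole, by epifluorescence. An animal with any dendrite, axon or cell body loss counted as degenerating. 30 worms per trial, three trials per line.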

Saccharomyces cerevisiae = assay: Effect on lacZ expression in yeast after 36 to 48 hrs by Gal1 reporter gene assay; format: functional, organism-based
Method in brief: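 GAL1::LacZ yeast (freshly integrated) grown on galactose plates; single colonies picked at 36–48 h, washed, normalized to OD600 0.4–0.8. CPRG substrate buffer (100 mM HEPES pH 7.25, 150 mM NaCl, 0.5% SDS, 0.75 mg/mL CPRG) added, shaken 30–120 min at room temperature. Absorbance read at 578 nm and corrected for yeast optical density.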

Sequence of Huntingtin (Homo sapiens) (P42858 whole entry): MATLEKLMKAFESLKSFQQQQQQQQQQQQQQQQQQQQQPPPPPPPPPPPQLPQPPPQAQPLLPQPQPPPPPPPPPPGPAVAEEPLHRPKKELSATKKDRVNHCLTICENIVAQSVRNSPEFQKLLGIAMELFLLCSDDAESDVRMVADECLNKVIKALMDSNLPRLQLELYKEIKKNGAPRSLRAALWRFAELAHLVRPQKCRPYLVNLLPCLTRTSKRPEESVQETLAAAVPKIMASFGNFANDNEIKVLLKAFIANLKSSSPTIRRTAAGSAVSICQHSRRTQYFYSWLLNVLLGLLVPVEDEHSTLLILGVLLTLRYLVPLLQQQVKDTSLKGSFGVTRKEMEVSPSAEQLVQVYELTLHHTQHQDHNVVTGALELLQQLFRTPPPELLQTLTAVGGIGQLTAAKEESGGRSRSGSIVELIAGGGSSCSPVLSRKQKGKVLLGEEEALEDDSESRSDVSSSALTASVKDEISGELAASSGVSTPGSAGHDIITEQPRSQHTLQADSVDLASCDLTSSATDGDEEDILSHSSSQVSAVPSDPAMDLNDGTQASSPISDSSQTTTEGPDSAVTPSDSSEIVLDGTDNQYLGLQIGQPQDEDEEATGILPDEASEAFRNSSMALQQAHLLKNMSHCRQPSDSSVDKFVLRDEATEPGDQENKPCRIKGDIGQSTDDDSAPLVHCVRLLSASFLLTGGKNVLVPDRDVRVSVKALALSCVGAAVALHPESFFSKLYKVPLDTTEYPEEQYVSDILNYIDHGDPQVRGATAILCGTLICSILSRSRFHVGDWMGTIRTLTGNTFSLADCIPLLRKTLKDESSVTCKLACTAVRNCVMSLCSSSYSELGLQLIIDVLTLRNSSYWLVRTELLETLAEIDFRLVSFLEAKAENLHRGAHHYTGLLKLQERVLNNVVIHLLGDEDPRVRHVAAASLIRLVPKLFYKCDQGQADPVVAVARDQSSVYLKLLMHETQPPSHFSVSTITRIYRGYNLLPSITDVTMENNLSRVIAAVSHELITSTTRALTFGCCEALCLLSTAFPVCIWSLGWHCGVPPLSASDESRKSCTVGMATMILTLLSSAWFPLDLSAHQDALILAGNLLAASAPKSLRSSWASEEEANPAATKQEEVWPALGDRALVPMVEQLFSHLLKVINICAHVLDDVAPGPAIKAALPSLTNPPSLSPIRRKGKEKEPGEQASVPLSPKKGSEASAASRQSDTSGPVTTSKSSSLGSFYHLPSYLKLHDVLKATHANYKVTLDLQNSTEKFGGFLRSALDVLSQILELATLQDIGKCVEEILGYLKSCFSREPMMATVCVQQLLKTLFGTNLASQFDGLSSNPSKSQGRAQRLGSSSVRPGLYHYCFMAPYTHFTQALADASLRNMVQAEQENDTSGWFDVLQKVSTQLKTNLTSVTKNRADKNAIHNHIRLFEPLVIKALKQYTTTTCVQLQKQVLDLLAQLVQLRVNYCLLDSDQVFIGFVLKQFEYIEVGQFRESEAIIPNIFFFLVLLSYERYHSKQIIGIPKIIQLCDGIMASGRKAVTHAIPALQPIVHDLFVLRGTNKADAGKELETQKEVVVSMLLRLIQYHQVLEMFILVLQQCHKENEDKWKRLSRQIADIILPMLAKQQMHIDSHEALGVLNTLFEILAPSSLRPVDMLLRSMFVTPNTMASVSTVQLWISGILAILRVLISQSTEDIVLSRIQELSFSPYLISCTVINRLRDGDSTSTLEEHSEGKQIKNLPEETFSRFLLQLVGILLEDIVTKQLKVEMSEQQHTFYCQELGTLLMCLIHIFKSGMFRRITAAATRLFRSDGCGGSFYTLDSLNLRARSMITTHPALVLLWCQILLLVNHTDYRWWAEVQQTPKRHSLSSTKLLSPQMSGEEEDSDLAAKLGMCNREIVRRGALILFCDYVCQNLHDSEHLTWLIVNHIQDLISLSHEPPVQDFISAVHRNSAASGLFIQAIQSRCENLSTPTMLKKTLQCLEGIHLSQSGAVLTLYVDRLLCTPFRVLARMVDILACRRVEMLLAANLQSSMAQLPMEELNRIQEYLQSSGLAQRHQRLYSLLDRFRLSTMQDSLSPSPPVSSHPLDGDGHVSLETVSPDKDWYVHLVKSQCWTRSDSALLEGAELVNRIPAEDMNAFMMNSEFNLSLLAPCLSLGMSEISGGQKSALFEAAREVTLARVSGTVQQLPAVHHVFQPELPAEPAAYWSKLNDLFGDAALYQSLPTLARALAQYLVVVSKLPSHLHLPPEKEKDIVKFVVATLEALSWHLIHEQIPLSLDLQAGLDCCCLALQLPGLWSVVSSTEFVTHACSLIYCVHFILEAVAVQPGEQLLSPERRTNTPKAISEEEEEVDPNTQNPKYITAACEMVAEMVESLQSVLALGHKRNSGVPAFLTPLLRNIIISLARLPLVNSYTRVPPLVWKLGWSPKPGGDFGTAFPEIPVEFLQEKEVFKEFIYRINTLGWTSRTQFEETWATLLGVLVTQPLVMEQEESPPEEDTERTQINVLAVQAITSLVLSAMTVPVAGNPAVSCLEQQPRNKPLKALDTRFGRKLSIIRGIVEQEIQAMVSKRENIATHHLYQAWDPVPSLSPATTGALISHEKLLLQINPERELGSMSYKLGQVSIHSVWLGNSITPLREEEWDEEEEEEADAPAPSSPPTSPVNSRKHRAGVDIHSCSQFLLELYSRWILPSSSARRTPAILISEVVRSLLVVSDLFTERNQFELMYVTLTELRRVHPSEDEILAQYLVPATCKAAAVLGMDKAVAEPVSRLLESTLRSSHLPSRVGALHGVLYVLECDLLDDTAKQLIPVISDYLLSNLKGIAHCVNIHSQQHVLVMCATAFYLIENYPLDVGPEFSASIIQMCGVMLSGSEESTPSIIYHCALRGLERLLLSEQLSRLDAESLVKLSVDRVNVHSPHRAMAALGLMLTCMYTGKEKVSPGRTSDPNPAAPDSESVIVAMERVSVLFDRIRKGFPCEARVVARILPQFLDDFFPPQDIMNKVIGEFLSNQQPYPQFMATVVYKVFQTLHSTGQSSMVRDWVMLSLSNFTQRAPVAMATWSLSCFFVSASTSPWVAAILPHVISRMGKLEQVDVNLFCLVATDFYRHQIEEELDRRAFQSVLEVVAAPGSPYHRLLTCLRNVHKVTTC

Row | Structure (SMILES) | inhibition [1] | Activity [2] | Activity [3] | percent of animals without neurodegeneration [4] | Activity (Saccharomyces cerevisiae) | inhibition [4]
1 | CC(C)[C@H](NC(=O)[C@H](CCCNC(=N)N)NC(=O)CNC(=O)[C@H](CO)NC(=O)[C@@H]1CSSC[C@H](N)C(=O)N2CCC[C@H]2C(=O)N[C@@H](Cc2c[nH]c3ccccc23)C(=O)N1)C(=O)O (H-CPWCSGRV-OH; disulfide 1-4) | Active |  |  |  |  | 
2 | CC(C)[C@H](NC(=O)[C@H](CCCNC(=N)N)NC(=O)[C@@H](NC(=O)[C@H](CO)NC(=O)[C@@H]1CSSC[C@H](N)C(=O)N2CCC[C@H]2C(=O)N[C@@H](Cc2c[nH]c3ccccc23)C(=O)N1)[C@@H](C)O)C(=O)O (H-CPWCSTRV-OH; disulfide 1-4) | Active | inactive | inactive | 26% | inactive | 
3 | CC(C)[C@H](NC(=O)[C@H](CCCNC(=N)N)NC(=O)[C@H](C)NC(=O)[C@H](CO)NC(=O)[C@@H]1CSSC[C@H](N)C(=O)N2CCC[C@H]2C(=O)N[C@@H](Cc2c[nH]c3ccccc23)C(=O)N1)C(=O)O (H-CPWCSARV-OH; disulfide 1-4) | Active |  |  |  |  | 
4 | CC(C)C[C@@H]1NC(=O)[C@H](C)NC(=O)[C@@H](N)CSSC[C@@H](C(=O)N[C@@H](CC(=O)O)C(=O)N2CCC[C@H]2C(=O)N[C@@H](Cc2c[nH]c3ccccc23)C(=O)N[C@@H](Cc2c[nH]c3ccccc23)C(=O)O)NC1=O (H-CALCDPWW-OH; disulfide 1-4) | Active | inactive | inactive | 24% | inactive | 
5 | CC(C)C[C@H](NC(=O)[C@H](C)NC(=O)[C@H](C)N)C(=O)N[C@@H](CS)C(=O)N[C@@H](CC(=O)O)C(=O)N1CCC[C@H]1C(=O)N[C@@H](Cc1c[nH]c2ccccc12)C(=O)N[C@@H](Cc1c[nH]c2ccccc12)C(=O)O (H-AALCDPWW-OH) |  |  |  |  |  | inactive
6 | CC(C)[C@H](NC(=O)[C@H](CCCNC(=N)N)NC(=O)[C@@H](NC(=O)[C@H](CO)NC(=O)[C@H](CS)NC(=O)[C@H](Cc1c[nH]c2ccccc12)NC(=O)[C@@H]1CCCN1C(=O)[C@H](C)N)[C@@H](C)O)C(=O)O (H-APWCSTRV-OH) |  |  |  |  |  | inactive
